A selection: hits, their analogues and other compounds. The true share with any hit is near 1.9%.
sPLA2-III inh = human group III sPLA2 inhibitors, primary screen, biochemical, QFRET, BODIPY PC-A2 liposome substrate. Group 3 secretory phospholipase A2 (Homo sapiens), Q9NZ20. QFRET BODIPY PC-A2 liposome hydrolysis, fluorescence. inhibition, % at 12.2 µM. 370,000 tested, 0.56% active. AID 743126, 2013;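 active means inhibition above mean plus 3 SD of compounds lying within the high and low control bounds, cut at about 19% in these data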;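 further: 0% = median of test compound wells and 100% = no enzyme DMSO wells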
Target sequence (Q9NZ20 whole entry, looked up): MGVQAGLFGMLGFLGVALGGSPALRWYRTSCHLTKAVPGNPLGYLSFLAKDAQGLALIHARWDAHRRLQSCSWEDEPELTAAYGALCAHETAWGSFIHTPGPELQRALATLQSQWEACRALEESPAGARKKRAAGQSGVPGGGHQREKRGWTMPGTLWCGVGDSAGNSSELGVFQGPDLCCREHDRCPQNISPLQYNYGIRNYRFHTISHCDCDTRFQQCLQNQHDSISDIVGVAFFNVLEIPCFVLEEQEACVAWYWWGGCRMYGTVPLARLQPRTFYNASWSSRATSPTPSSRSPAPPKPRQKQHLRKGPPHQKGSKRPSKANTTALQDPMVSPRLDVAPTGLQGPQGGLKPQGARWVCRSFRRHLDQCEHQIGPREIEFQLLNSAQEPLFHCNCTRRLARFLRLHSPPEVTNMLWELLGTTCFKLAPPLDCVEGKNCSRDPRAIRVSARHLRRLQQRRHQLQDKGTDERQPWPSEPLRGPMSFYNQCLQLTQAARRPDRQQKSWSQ
PLCg1 inh = PLC-gamma1 enzyme inhibitors, primary screen, biochemical, fluorescence, purified enzyme. 1-phosphatidylinositol 4,5-bisphosphate phosphodiesterase gamma-1 (Homo sapiens), P19174. fluorogenic substrate. inhibition, % at 12.2 µM. 370,000 tested, 0.84% active; in the data active means inhibition above about 9.5%
PLC-beta3 inh = human PLC-beta3 inhibitors, primary screen, biochemical, fluorescence; 1-phosphatidylinositol 4,5-bisphosphate phosphodiesterase beta-3 (Homo sapiens), Q01970; Purified PLC-beta3, fluorogenic substrate; inhibition, % at 12.2 µM; 370,000 tested, 0.18% active; AID 720704, 2013; in the data active means inhibition above about 11%;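 further: 0% = median of compound wells on plate and 100% = full blocker control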
TbMetRS inhib = T. brucei MetRS inhibitors, primary screen, biochemical, luminescence; methionyl-tRNA synthetase (Trypanosoma brucei brucei); purified T. brucei MetRS, ATP depletion, Kinase-Glo luminescence; inhibition, % at 11.9 µM; 360,000 tested, 0.4% active; AID 624268, 2012;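 active means inhibition above a per-plate cutoff of the control wells' mean inhibition plus 3 SD, cut at about 5.5% in these data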;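 further: 0% = DMSO wells median and 100% = median of wells with control inhibitor compound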
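System: purified T. brucei MetRS enzyme / Detection: Kinase-Glo luciferase luminescence reporting remaining unconsumed ATP / Medium: HEPES buffer with MgCl2, KCl, DTT, spermine, BSA, pyrophosphatase / Replication: singlicate, one well per compound / Evaluation: percent inhibition relative to median high and low control wells / Schedule: 2 h aminoacylation at 25 °C after 15 min preincubation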
DAGLB inh = DAGLB lipase inhibitors, primary screen, biochemical, fluorescence, HTS | Diacylglycerol lipase-beta (Homo sapiens), Q8NCG7 | HEK293T DAGLB membrane lysate, EnzChek fluorogenic substrate | inhibition, % at 5.17 µM | 340,000 tested, 0.059% active | AID 504411, 2011; in the data active means inhibition above about 34%;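 further: 0% = enzyme with vehicle and 100% = wells lacking enzyme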
* marks the source's active call; other numbers are inactive results; . = not tested or not shown.

SMILES	sPLA2-III inh	PLCg1 inh	PLC-beta3 inh	TbMetRS inhib	DAGLB inh
O=S(=O)(O)c1cc(O)c2c(O)c(N=Nc3cc(Cl)ccc3O)c(S(=O)(=O)O)cc2c1	.	.	.	18*	18
COCc1cn(-c2ccc3c(c2)[C@]2(CC(=O)N(C)C2c2ccccc2)C(=O)N3CC(C)C)nn1 (stereo not given in full)	0	2	2	.	.
O=C(Nc1ccc(N2C(=O)[C@@H]3[C@H](C2=O)[C@@H]2C=C[C@H]3C2)c(Cl)c1)c1ccccn1	-6	2	-1	.	.
Cc1ccc(-n2ncc(C(=O)Nc3cc(Cl)cc(Cl)c3)c2C2CCNCC2)cc1C	-19	9.8*	2	0	3
COC(=O)[C@]12C[C@H](CC(=O)NCCC(C)C)C(=O)N(Cc3ccc4c(c3)OCO4)C1=C[C@H](COCc1ccccc1)O[C@@H]2C	-7	4	6	.	.
Nc1ccc2c(c1)Cc1cc(N)c(Cl)cc1-2	24*	-34	-57	0	2
COC(=O)[C@]12C[C@H](CC(=O)N3CCOCC3)C(=O)N(Cc3cccc4ccccc34)C1=C[C@H](COCc1ccccc1)O[C@@H]2C	-14	0	-1	.	.
C/C(=N\Nc1cc(C(F)(F)F)ccc1Cl)c1ccccc1O	0	0	2	0	-12
Cc1cc(NS(=O)(=O)c2ccc(NC(=O)c3ccco3)cc2)no1	3	7	6	0	0
CC(Oc1ccccc1)C(=O)Nc1cccc(-c2nc3ccccc3[nH]2)c1 (stereo not given)	-31	-14	-13	38*	-1
CC1(C)CC2CC(C)(CN2C(=O)COC(=O)c2ccccc2C(F)(F)F)C1 (stereo not given)	5	12*	-5	0	-5
CC(=O)OCCCN1CCC2(CCCCC2)C1=O	6	-1	-2	.	.
CC[C@]12c3[nH]c4ccc(OC)cc4c3CCN1C(=O)C(CC(=O)NCc1cccc(C(F)(F)F)c1)C[C@@H]2C(=O)N1CCN(C(=O)c2ccco2)CC1 (stereo not given in full)	-19	11*	5	0	3
O=C(CSc1nc2sc3c(c2c(=O)n1-c1ccc(Cl)cc1)CCCC3)c1ccccc1Cl	1	0	1	.	.
C=CC[C@@H](Cc1ccc(F)cc1)C(=O)OC[C@@H]1CCCN1C(=O)[C@H](CC=C)CC(=O)N[C@H](CO)Cc1ccccc1	-49	9.7*	12*	0	3
O=C(Cc1cccs1)Nc1cccc(C(=O)Nc2ccco2)c1	-1	7	13*	-1	0
N#CCCn1c(SCC(=O)c2c[nH]c3ccccc23)nc2ccccc21	-4	-5	-7	5.8*	0
O=C(NCCc1nc2ccccc2[nH]1)/C(=C/c1ccc2c(c1)OCO2)NC(=O)c1ccccc1Cl	-9	6	1	3	0
O=C(/C=C/c1ccc(Cl)cc1Cl)NCc1ccncc1	-10	4	3	8.9*	2
O=C(CN(c1cccc(C(F)(F)F)c1)S(=O)(=O)c1ccc(Cl)c([N+](=O)[O-])c1)NCc1ccc(F)cc1	-2	8	11*	-1	-6
COC(=O)[C@]12C[C@H](CC(=O)N3CCCCC3)C(=O)N(CCC3=CCCCC3)C1=C[C@H](C(C)C)O[C@@H]2C1CC1	-4	0	3	.	.
Cc1nn(-c2ccccc2)c2sc(C(=O)N3CCN(C(c4ccccc4)c4ccc(Cl)cc4)CC3)cc12 (stereo not given)	1	-2	0	.	.
CCOC(=O)N1CCN(C(=O)C[C@@H]2C[C@]3(C(=O)OCC)CCC4=C3N(CCC4)C2=O)CC1	8	0	-1	.	.
Cc1ccc(S(=O)(=O)N2CCN(C(=O)COC(=O)COc3ccc(Cl)cc3)CC2)c(C)c1	0	13*	3	-1	-3
O=C1C=CC2=C3c4cc(O)c(O)cc4CC3(O)COC2=C1O (stereo not given)	-8	16*	6	-2	-1
SMILES	sPLA2-III inh	PLCg1 inh	PLC-beta3 inh	TbMetRS inhib	DAGLB inh
O=C(NC1CCCCC1)N1CCC(c2nc3ccccc3[nH]2)CC1	3	-1	-2	1	-3
Cn1c(/C=N/Nc2nc3ccccc3[nH]2)nc2ccccc21	49*	-28	-58	1	3
COc1ccc(C)cc1NC(=O)CNC(c1ccccc1)c1ccc(C)cc1 (stereo not given)	-3	2	-1	0	-9
Cc1cccc2cc(CN(CC3CCCO3)C(=O)NC3CCCCC3)c(=O)[nH]c12 (stereo not given)	3	9.7*	2	-1	1
Cc1ccc(NC(=O)C2CCN(c3ncccn3)CC2)cc1C	1	-12	-18	.	.
CCCn1c(/C=N/Nc2nc3ccccc3[nH]2)nc2ccccc21	31*	-21	-26	3	6
CC[C@@H](CCCc1ccccc1OC)CCS(=O)(=O)C(C)(C)C	-4	-1	1	.	.
O=C(NC1CCC1)O[C@H]1CC[C@@]23CCCN2C(=O)CCC[C@H]3C1	0	2	0	.	.
CCOc1ccccc1C(=O)N(Cc1cccs1)C1CCS(=O)(=O)C1 (stereo not given)	2	2	4	0	-2
CCCOc1ccccc1C(=O)N(Cc1cccs1)C1CCS(=O)(=O)C1 (stereo not given)	4	3	12*	0	0
CC(=O)Nc1ccc(NC2=C/C(=N/S(=O)(=O)c3cccs3)c3ccccc3C2=O)cc1	-7	11*	7	3	.
Cc1ccc(Cl)cc1N1CCN(C(=O)CCCn2c(=O)c3cccn3c3cccnc32)CC1	1	10*	-6	0	1
CNc1ccc(C=C2C=Cc3ccccc32)cc1	25*	11*	7	0	3
O=[N+]([O-])c1cncc2[nH]cnc12	3	-3	0	.	.
COC(=O)c1cc2c(c3c4cc(F)ccc4n(S(=O)(=O)c4cccc(C)c4)c13)C(=O)N(c1ccc(OC)cc1)C2	11	-24	-35	.	.
O=C(c1ccccc1)c1c2c(cc3sc4ccccc4[n+]13)-c1cccc3cccc-2c13	23*	-265	-260	0	5
CO[C@@H]1CN(C)C(=O)c2ccc(NC(=O)c3ccccc3F)cc2OC[C@@H](C)N(CC2CCOCC2)C[C@@H]1C	9	3	11*	0	.
O=C(/C=C(\Nc1cccc(F)c1)c1ccccc1)c1ccccc1	-1	0	2	.	.
Cc1ccc(C(=O)NCCN2C3=NC[C@H](Cc4ccc(O)cc4)N3C[C@H]2Cc2ccc(O)cc2)cc1Br	-10	10*	7	0	1
CCN(CC)c1ccc(N=Nc2ncn[nH]2)cc1	-25	3	12*	0	.
COc1ccc(-c2cc(C(=O)NNC(=S)NC(=O)c3c(-c4ccccc4)noc3C)[nH]n2)cc1	24*	0	-2	0	12
CCc1c(-c2ccc(Br)cc2)ncn1CCc1ccccc1OC	-4	1	4	.	.
COC(=O)c1ccccc1NC(=O)CCNC(=O)Cn1cnc2ccccc2c1=O	3	-2	0	-1	-1

Screening data from PubChem.
